Results as given in ChEMBL document CHEMBL3627690, “Scaffold-Hopping and Structure-Based Discovery of Potent, Selective, And Brain Penetrant N-(1H-Pyrazol-3-yl)pyridin-2-amine Inhibitors of Dual Leucine Zipper Kinase (DLK, MAP3K12)” (J Med Chem, 2015).
Activity calls are given as the source filed them. The calls are words filed in the database; no cut-off is given here.

Assays:
[1] = Oral bioavailability in […] rat at 1 or 5 mg/kg; type: ADME, organism-based; conditions: in vivo
Method in brief: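 Rat PK: iv dosing at 0.4 or 1 mg/kg as a 60% PEG solution, po dosing at 1 or 5 mg/kg as an aqueous suspension with 1% methylcellulose.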

[2] = biological target: T1, Mitogen-activated protein kinase kinase kinase 12 (Homo sapiens) (UniProt Q12852); assay: Inhibition of Flag DLK (unknown origin) transfected in HEK293 cells assessed as reduction of phosphorylation of MKK7 at 0.1 to 10 uM incubated for 5 hrs measured by Western blot analysis; type: cell-based
T1 sequence (whole entry): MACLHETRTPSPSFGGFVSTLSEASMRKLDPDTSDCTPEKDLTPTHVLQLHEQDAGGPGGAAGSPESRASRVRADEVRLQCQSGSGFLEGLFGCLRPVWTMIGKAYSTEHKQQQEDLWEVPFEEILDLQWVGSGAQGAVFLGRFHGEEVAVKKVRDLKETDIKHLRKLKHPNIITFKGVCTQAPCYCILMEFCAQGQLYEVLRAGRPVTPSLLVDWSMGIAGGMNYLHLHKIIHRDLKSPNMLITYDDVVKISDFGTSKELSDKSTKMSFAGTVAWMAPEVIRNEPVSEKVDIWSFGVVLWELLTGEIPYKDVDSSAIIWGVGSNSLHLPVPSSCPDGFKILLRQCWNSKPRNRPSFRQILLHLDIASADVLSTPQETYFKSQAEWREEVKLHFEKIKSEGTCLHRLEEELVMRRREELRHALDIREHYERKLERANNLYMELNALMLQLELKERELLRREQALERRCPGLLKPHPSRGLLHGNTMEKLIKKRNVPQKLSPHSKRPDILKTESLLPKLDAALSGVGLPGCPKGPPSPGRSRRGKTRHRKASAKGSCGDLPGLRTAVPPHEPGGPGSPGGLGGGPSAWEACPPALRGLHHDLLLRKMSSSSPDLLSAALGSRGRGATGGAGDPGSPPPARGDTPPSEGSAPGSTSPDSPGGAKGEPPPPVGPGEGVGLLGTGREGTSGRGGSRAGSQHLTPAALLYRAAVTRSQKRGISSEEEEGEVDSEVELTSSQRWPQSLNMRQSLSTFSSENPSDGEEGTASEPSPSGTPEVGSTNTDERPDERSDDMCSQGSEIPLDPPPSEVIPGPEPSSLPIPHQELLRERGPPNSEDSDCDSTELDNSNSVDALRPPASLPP
Method in brief: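 HEK293 cells were transfected with Flag-tagged DLK, with kinase-dead DLK K152A as comparator, 24 h before compound addition. Cells were then exposed to compound for 5 h. Phospho-MKK4, phospho-MKK7, phospho-JNK and phospho-c-Jun were probed.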

[3] = biological target: Hepatocyte growth factor receptor (Homo sapiens) (UniProt P08581); assay: Inhibition of Met (unknown origin) at 1 uM by FRET method
Method in brief: (§1)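 Single-point screen at 1 uM against a panel of 58 representative kinases. Readout was labeled-peptide phosphorylation by FRET (Z′-LYTE), using the vendor's protocols.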

[4] = biological target: Mitogen-activated protein kinase kinase kinase 9 (Homo sapiens, UniProt P80192); assay: Inhibition of MLK1 (unknown origin) at 1 uM by FRET method; method in brief: as §1
Sequence of Mitogen-activated protein kinase kinase kinase 9 (P80192 whole entry, looked up): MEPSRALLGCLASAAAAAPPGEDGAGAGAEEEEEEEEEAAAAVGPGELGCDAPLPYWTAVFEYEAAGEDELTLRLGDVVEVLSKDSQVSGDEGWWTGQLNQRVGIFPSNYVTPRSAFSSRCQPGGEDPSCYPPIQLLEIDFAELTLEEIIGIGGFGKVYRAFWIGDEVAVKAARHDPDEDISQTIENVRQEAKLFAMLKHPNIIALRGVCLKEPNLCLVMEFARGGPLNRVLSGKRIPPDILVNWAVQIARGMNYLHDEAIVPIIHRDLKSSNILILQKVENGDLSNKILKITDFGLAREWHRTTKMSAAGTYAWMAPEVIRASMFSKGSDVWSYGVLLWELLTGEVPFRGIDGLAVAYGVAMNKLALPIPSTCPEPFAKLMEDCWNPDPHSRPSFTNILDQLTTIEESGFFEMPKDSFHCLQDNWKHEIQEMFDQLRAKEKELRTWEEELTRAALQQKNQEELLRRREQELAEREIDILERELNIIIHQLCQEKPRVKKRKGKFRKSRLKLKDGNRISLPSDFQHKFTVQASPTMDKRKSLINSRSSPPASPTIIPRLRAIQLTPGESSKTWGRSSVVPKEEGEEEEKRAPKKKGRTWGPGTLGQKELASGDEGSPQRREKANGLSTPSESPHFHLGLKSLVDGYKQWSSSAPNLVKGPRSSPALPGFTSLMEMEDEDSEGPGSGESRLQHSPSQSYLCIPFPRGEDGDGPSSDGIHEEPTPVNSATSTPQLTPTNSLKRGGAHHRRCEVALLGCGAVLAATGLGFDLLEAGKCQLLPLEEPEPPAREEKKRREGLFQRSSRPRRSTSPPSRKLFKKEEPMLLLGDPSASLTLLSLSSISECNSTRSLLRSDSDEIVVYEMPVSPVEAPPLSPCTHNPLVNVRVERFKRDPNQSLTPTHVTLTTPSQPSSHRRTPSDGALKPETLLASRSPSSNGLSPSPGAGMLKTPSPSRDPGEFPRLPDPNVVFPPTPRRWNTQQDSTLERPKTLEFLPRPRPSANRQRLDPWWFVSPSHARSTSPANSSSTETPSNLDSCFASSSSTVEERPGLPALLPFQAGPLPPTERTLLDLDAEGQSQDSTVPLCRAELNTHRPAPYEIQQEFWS

[5] = biological target: Mitogen-activated protein kinase kinase kinase 11 (Homo sapiens, UniProt Q16584); assay: Inhibition of MLK3 (unknown origin) at 1 uM by FRET method; method in brief: as §1
[6] = biological target: Serine/threonine-protein kinase mTOR (Homo sapiens) (UniProt P42345); assay: Inhibition of mTOR (unknown origin) at 1 uM by FRET method; method in brief: as §1
[7] = biological target: Ribosomal protein S6 kinase beta-1 (Homo sapiens) (UniProt P23443); assay: Inhibition of p70S6K (unknown origin) at 1 uM by FRET method; method in brief: as §1
[8] = biological target: Phosphorylase b kinase gamma catalytic chain, liver/testis isoform (Homo sapiens) (UniProt P15735); assay: Inhibition of PhKgamma2 (unknown origin) at 1 uM by FRET method; method in brief: as §1
[9] = biological target: Serine/threonine-protein kinase pim-1 (Homo sapiens) (UniProt P11309); assay: Inhibition of PIM1 (unknown origin) at 1 uM by FRET method; method in brief: as §1
Sequence of Serine/threonine-protein kinase pim-1 (Homo sapiens) (P11309 whole entry, looked up): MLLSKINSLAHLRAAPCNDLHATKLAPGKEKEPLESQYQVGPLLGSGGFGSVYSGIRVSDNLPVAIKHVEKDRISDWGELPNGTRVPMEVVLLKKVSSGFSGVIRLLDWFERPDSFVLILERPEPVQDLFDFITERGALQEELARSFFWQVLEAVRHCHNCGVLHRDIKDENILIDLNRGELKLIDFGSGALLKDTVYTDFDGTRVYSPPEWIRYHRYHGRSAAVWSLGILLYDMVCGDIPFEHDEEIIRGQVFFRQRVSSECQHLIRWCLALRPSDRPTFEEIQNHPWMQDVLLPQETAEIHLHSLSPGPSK

[10] = biological target: Proto-oncogene tyrosine-protein kinase receptor Ret (Homo sapiens) (UniProt P07949); assay: Inhibition of Ret (unknown origin) at 1 uM by FRET method; method in brief: as §1
Sequence of Proto-oncogene tyrosine-protein kinase receptor Ret (Homo sapiens) (P07949 whole entry): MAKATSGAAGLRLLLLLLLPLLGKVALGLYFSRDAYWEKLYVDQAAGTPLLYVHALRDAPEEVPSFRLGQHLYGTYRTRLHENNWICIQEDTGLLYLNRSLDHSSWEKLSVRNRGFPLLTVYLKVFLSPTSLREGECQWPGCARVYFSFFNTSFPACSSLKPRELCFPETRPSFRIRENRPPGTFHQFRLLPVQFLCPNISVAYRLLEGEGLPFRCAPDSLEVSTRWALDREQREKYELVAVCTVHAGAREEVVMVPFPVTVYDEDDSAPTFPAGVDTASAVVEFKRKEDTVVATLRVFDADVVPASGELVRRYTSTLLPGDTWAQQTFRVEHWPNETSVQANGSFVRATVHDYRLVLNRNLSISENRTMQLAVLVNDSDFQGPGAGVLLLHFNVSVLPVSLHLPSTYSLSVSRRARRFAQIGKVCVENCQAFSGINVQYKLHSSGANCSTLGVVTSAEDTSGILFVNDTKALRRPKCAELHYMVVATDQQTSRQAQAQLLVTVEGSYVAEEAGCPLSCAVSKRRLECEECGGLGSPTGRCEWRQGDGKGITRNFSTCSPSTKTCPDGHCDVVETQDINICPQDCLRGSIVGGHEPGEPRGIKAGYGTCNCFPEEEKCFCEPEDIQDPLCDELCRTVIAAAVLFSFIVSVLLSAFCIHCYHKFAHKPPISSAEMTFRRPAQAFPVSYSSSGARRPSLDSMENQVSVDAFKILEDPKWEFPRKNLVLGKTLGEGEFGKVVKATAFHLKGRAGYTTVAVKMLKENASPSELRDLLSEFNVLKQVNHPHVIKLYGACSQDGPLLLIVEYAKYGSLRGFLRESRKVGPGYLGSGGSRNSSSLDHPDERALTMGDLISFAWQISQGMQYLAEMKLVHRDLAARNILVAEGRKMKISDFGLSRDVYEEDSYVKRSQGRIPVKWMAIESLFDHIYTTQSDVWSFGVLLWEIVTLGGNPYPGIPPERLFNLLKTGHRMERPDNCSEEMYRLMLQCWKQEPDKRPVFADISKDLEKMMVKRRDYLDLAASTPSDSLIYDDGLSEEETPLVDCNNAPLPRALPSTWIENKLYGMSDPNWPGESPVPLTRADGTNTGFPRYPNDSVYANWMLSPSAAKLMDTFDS

[11] = biological target: Rho-associated protein kinase 1 (Homo sapiens) (UniProt Q13464); assay: Inhibition of ROCK1 (unknown origin) at 1 uM by FRET method; method in brief: as §1
[12] = biological target: Tyrosine-protein kinase BTK (Homo sapiens) (UniProt Q06187); assay: Inhibition of BTK (unknown origin) at 1 uM by FRET method
Method in brief: (§2)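 SelectScreen panel of 58 kinases, each tested at a single 1 µM compound concentration. Read-out was Z′-LYTE FRET of labeled peptide phosphorylation, run by the vendor's protocols, reported as percent inhibition.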

[13] = biological target: Mitogen-activated protein kinase kinase kinase 8 (Homo sapiens) (UniProt P41279); assay: Inhibition of Cot (unknown origin) at 1 uM by FRET method; method in brief: as §2
Sequence of Mitogen-activated protein kinase kinase kinase 8 (Homo sapiens) (P41279 whole entry): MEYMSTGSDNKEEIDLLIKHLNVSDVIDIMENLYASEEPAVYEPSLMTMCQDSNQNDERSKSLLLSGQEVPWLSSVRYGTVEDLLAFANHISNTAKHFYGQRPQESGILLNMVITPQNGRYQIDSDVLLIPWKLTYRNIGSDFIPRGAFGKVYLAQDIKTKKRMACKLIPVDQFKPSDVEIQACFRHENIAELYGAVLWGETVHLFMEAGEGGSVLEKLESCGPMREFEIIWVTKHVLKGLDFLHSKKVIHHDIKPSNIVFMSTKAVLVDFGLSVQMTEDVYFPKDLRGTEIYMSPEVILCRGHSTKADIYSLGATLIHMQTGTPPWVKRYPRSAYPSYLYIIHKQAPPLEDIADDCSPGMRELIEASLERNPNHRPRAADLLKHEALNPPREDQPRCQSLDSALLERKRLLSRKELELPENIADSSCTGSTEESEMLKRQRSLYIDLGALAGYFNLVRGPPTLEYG

[14] = biological target: Epidermal growth factor receptor (Homo sapiens) (UniProt P00533); assay: Inhibition of EGFR (unknown origin) at 1 uM by FRET method; method in brief: as §2
Sequence of Epidermal growth factor receptor (Homo sapiens) (P00533 whole entry): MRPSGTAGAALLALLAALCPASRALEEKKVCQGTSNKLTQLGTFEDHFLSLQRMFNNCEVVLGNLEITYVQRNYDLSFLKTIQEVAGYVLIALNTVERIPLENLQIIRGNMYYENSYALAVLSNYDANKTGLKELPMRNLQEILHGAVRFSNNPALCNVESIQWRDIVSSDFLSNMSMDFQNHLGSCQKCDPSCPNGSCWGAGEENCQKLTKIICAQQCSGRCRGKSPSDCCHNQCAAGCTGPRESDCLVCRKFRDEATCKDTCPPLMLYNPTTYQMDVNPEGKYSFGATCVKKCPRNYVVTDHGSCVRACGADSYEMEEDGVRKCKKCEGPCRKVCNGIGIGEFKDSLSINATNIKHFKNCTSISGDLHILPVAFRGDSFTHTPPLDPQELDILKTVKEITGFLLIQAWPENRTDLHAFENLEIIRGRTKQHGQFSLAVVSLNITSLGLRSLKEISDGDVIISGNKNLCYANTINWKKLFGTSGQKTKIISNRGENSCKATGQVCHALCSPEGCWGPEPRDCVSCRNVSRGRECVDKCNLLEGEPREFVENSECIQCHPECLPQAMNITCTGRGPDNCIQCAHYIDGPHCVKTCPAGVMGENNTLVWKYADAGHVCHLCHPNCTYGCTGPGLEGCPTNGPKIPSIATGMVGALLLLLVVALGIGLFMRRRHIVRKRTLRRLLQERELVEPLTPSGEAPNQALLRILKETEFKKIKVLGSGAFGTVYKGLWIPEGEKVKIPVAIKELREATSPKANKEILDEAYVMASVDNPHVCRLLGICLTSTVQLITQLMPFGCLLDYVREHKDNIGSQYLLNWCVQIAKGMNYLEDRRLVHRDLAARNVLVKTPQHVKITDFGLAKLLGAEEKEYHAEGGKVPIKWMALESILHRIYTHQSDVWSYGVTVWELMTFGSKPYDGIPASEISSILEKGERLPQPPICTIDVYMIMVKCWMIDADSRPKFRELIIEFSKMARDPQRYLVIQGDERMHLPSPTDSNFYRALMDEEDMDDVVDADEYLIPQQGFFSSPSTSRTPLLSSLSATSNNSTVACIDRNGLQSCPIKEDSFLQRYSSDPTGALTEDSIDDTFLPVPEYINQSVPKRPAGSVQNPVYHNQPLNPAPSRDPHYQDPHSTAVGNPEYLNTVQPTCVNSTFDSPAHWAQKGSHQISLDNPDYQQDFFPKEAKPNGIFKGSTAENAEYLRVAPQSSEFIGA

[15] = biological target: Receptor tyrosine-protein kinase erbB-2 (Homo sapiens) (UniProt P04626); assay: Inhibition of ErbB2 (unknown origin) at 1 uM by FRET method; method in brief: as §2
[16] = biological target: Fibroblast growth factor receptor 1 (Homo sapiens) (UniProt P11362); assay: Inhibition of FGFR1 (unknown origin) at 1 uM by FRET method; method in brief: as §2
[17] = biological target: Mast/stem cell growth factor receptor Kit (Homo sapiens, UniProt P10721); assay: Inhibition of Kit (unknown origin) at 1 uM by FRET method; method in brief: as §2
[18] = biological target: Macrophage colony-stimulating factor 1 receptor (Homo sapiens, UniProt P07333); assay: Inhibition of CSF1R (unknown origin) by FRET method
[19] = biological target: Receptor-type tyrosine-protein kinase FLT3 (Homo sapiens, UniProt P36888); assay: Inhibition of Flt3 (unknown origin) by FRET method
[20] = biological target: High affinity nerve growth factor receptor (Homo sapiens, UniProt P04629); assay: Inhibition of TrkA (unknown origin) by FRET method
Sequence of High affinity nerve growth factor receptor (P04629 whole entry): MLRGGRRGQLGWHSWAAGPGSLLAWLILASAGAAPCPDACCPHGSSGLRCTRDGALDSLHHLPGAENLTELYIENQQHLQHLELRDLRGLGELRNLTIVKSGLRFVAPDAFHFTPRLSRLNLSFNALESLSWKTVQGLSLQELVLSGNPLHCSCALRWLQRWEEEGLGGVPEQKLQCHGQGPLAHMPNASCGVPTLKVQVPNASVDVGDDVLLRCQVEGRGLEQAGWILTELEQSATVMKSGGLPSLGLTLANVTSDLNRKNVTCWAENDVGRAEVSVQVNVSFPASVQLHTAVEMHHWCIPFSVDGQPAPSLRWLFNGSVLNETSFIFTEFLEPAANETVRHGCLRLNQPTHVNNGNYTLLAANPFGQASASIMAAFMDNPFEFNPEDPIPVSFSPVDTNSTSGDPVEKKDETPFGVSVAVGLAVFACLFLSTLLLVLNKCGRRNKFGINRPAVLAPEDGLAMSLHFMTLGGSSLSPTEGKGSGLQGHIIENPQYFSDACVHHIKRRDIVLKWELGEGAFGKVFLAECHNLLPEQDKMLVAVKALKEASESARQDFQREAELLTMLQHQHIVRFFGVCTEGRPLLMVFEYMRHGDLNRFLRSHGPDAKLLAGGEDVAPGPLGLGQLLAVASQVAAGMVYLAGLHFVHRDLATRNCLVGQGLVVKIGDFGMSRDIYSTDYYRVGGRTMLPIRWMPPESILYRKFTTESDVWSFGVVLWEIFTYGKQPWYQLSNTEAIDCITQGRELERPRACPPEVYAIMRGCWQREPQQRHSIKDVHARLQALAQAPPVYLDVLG
Method in brief: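 Biochemical IC50 determination from a 10-point dose-response in an enzymatic Z′-LYTE assay. Labeled-peptide phosphorylation was read by FRET under the vendor's protocols.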

[21] = biological target: Mitogen-activated protein kinase 9 (Homo sapiens, UniProt P45984); assay: Inhibition of JNK2 (unknown origin) by FRET method
Method in brief: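 JNK1, JNK2 and JNK3 IC50 values came from a 10-point dose–response enzymatic assay.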

[22] = Cmax in mouse at 50 mg/kg, po; type: ADME, organism-based; parameters: dose 50 mg/kg, route oral; conditions: in vivo
Method in brief: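 C57/Bl6 mice were given a single 50 mg/kg oral dose as an MCT suspension. Plasma was sampled over 0–6 h for Cmax, Tmax and AUC0–6h.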

Mus musculus = assay: Unbound fraction in brain in mouse at 50 mg/kg, po at 6 hr; type: ADME, organism-based; conditions: in vivo

N#Cc1ccnc(Nc2cc(C3CCN(C4COC4)CC3)n(C3CCCC3)n2)c1
bioavailability [1]: 58% | inhibition [2]: Active | inhibition [3]: 23.4% | inhibition [4]: 4.4% | inhibition [5]: 1.4% | inhibition [6]: 9.2% | inhibition [7]: 0.8% | inhibition [8]: -1.9% | inhibition [9]: 6.6% | inhibition [10]: 29.6% | inhibition [11]: -3% | inhibition [12]: 32.4% | inhibition [13]: 15.6% | inhibition [14]: 2.1% | inhibition [15]: 1% | inhibition [16]: 0.3% | inhibition [17]: 56% | IC50 [18]: 57 nM | IC50 [19]: 322 nM | IC50 [20]: 464 nM | IC50 [21]: 5 µM | Cmax [22]: 5.9 µM | Drug uptake(free) (Mus musculus): 0.05 µM
